Results taken from ChEMBL document CHEMBL3739255, “Novel Series of Dihydropyridinone P2X7 Receptor Antagonists” (J Med Chem, 2015).
In brackets after ≈: the same amount, converted by molar mass.

How the values were obtained:
[1] = Drug degradation in human plasma at 10 uM after 4 hrs by LC/MS/MS analysis; type: ADME, cell-free; settings: read-out: Drug degradation
P2X purinoceptor 7 [2] = molecular target: T1, P2X purinoceptor 7 (Homo sapiens, UniProt Q99572); test: Antagonist activity at human P2X7R expressed in BzATP-stimulated human 1321N1 cells incubated for 20 mins followed by BzATP stimulation measured every 1 sec for 60 secs followed by 3 sec intervals for 4 mins by FLIPR Ca2+ assay in presence of ionomycin; type: cell-based
T1 sequence (Q99572 whole entry): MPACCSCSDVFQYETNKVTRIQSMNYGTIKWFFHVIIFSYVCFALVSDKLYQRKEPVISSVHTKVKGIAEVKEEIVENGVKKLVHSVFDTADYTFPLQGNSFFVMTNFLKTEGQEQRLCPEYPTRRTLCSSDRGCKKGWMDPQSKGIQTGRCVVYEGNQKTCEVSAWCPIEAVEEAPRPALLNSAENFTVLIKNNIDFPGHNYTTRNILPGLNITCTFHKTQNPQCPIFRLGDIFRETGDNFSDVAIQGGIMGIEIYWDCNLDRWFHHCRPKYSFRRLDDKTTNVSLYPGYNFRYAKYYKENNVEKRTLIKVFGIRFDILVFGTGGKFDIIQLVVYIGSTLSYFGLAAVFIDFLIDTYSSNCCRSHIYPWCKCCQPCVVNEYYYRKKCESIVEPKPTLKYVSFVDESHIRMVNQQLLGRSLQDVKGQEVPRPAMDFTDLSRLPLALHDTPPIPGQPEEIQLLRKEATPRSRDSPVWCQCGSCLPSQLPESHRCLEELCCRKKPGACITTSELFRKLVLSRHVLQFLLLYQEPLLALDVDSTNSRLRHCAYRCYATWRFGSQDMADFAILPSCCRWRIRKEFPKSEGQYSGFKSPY
Procedure, shortened: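 1321N1 cells stably expressing human P2X7R, stimulated with BzATP; calcium flux read on FLIPR. IC50 is the mean of n ≥ 2 runs, each including a positive control.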

P2X purinoceptor 7 [3] = molecular target: T1, P2X purinoceptor 7; test: Antagonist activity at P2X7R in human whole blood assessed as inhibition of LPS-induced IL-1beta production incubated for 30 mins followed by ATP addition for 30 mins by ELISA assay; type: tissue-based
Salmonella typhimurium = test: Genotoxicity in Salmonella typhimurium by Ames test; type: toxicity, organism-based; settings: salmonella enterica subsp. enterica serovar typhimurium
[4] = Intrinsic clearance in rat liver microsomes assessed per mg of protein at 1 uM after 1 hr by LC/MS/MS analysis; type: ADME; settings: read-out: CLH
[5] = Intrinsic clearance in human liver microsomes assessed per mg of protein at 1 uM after 1 hr by LC/MS/MS analysis; type: ADME; settings: read-out: CLH
Liver microsome [6] = test: Metabolic stability in human liver microsomes assessed as GSH adduct formation at 20 uM preincubated for 5 mins followed by NADPH addition measured after 60 mins by LC/MS/MS analysis; type: ADME; settings: 1 h
Procedure, shortened: (§1)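 Liver microsomes (human or rat) incubated with compound and glutathione. The GSH adduct is quantified by UV chromatography as % relative peak area versus the summed areas of GSH adduct, other metabolites and parent compound.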

Liver microsome [7] = test: Metabolic stability in rat liver microsomes assessed as GSH adduct formation at 20 uM preincubated for 5 mins followed by NADPH addition measured after 60 mins by LC/MS/MS analysis; type: ADME; settings: 1 h; procedure, shortened: as §1
Liver microsome [8] = test: Retention time of the compound in human liver microsomes at 20 uM by LC/UV chromatogram analysis; type: ADME
Liver microsome [9] = test: Retention time of the compound in rat liver microsomes at 20 uM by LC/UV chromatogram analysis; type: ADME
Liver microsome [10] = test: Drug metabolism in rat liver microsomes assessed as GSH adduct UV peak area at 20 uM preincubated for 5 mins followed by NADPH addition measured after 60 mins by LC/MS/MS analysis relative to total area of GSH adduct, other metabolites, parent compound; type: ADME; settings: 1 h
[11] = Solubility of compound by lyophilization solubility assay; type: physicochemical
Cytochrome P450 3A4 = Cytochrome P450 3A4 (Homo sapiens, UniProt P08684); test: Inhibition of human CYP3A4 by fluorescence assay; type: ADME
Sequence of Cytochrome P450 3A4 (P08684 whole entry): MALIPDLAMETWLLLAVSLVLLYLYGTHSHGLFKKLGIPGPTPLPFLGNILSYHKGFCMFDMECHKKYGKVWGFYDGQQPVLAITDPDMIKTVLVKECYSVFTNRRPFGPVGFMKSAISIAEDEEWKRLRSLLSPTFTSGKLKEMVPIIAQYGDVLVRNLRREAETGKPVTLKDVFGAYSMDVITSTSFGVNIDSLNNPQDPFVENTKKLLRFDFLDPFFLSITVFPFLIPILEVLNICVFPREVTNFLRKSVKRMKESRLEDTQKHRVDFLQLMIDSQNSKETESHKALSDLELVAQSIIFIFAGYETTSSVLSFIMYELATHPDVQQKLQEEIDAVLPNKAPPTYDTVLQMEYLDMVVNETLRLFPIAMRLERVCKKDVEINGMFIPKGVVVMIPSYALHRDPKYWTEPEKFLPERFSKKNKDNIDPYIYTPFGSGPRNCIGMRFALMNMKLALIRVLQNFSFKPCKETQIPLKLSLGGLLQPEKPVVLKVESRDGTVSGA
Procedure, shortened: (§2)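 IC50 values for CYP3A4, CYP2D6 and CYP2C9 from a fluorescence-based inhibition assay; average of n ≥ 2.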

[12] = Clearance in rat at 0.5 mg/kg, iv administered as single dose; type: ADME, organism-based; settings: in vivo
Procedure, shortened: (§3)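 Single-dose rat PK: iv at 0.5 mg/kg and po at 2 mg/kg. n ≥ 2 animals per time point. Oral AUC normalized to dose; clearance, Vdss and half-life taken from the iv arm.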

[13] = Volume of distribution at steady state in rat at 2 mg/kg, po and 0.5 mg/kg, iv administered as single dose; type: ADME, organism-based; settings: in vivo, read-out: Vdss
Procedure, shortened: (§4)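 Rats given a single dose, iv 0.5 mg/kg or po 2 mg/kg, with n ≥ 2 per time point. Bioavailability is derived from the po and iv exposures. Vdss is reported in L/kg.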

Cytochrome P450 2C9 = Cytochrome P450 2C9 (Homo sapiens, UniProt P11712); test: Inhibition of human CYP2C9 by fluorescence assay; type: ADME; procedure, shortened: as §2
Sequence of Cytochrome P450 2C9 (P11712 whole entry): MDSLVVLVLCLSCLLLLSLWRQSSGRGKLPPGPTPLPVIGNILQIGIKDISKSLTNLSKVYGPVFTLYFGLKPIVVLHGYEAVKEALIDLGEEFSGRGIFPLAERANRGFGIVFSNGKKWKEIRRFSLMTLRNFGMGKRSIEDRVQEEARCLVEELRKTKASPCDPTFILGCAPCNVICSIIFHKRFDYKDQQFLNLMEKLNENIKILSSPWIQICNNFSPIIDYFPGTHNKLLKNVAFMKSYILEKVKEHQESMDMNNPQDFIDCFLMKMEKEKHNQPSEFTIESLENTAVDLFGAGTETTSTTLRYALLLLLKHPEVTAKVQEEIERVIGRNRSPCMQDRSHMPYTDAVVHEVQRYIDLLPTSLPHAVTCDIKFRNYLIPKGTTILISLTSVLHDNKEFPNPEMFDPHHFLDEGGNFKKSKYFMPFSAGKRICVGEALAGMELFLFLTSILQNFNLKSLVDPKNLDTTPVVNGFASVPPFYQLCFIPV

Liver microsome [14] = test: Drug metabolism in human liver microsomes assessed as GSH adduct UV peak area at 20 uM preincubated for 5 mins followed by NADPH addition measured after 60 mins by LC/MS/MS analysis relative to total area of GSH adduct, other metabolites, parent compound; type: ADME; settings: 1 h
Cytochrome P450 2D6 = Cytochrome P450 2D6 (Homo sapiens, UniProt P10635); test: Inhibition of human CYP2D6 by fluorescence assay; type: ADME; procedure, shortened: as §2
Sequence of Cytochrome P450 2D6 (P10635 whole entry): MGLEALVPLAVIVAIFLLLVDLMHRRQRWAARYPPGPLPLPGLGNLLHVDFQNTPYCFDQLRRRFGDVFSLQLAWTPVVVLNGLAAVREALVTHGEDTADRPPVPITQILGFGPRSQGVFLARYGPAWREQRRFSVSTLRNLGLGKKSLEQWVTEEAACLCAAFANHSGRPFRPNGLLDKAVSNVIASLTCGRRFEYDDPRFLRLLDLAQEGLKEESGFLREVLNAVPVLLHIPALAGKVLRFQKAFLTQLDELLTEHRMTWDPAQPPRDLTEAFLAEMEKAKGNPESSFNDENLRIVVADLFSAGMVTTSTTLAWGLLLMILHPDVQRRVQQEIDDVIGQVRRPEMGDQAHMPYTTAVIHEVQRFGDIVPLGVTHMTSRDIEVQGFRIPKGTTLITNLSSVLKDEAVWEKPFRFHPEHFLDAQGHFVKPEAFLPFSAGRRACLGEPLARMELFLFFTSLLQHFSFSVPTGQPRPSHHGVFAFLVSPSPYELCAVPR

[15] = Oral bioavailability in rat at 2 mg/kg administered as single dose; type: ADME, organism-based; settings: in vivo; procedure, shortened: as §4
[16] = Half life in rat at 0.5 mg/kg, iv administered as single dose; type: ADME, organism-based; settings: in vivo; procedure, shortened: as §3
Rattus norvegicus = test: Dose normalized AUC in rat at 2 mg/kg, po administered as single dose; type: ADME, organism-based; settings: in vivo; procedure, shortened: as §3
[17] = Drug level in solid phase treated with (4S)-N-[4-Chloro-5-(2-hydroxyethoxy)-2-methyl-phenyl]-4-(4-fluorophenyl)-2-oxo-3,4-dihydro-1H-pyridine-5-carboxamide after 1 month; type: physicochemical; settings: 730.5 h

In the case of `Cc1cc(Cl)c(OCCO)cc1NC(=O)N1C=CC(=O)C[C@H]1c1ccc(F)cc1`, the metabolised at 4 h, 10 µM [1] is reported as 50% and the IC50 (P2X purinoceptor 7 [2]) is reported as 9 nM.

Compound `COc1cc(NC(=O)N2C=CC(=O)C[C@@H]2c2ccccc2)c(Br)cc1Cl` has an IC50 (P2X purinoceptor 7 [2]) of over 10000 nM.

Compound `COc1cc(I)c(CC(=O)N2C=CC(=O)C[C@H]2c2ccccc2)cc1OC` has an IC50 (P2X purinoceptor 7 [2]) of 38 nM.

In the case of `CN1C=C(C(=O)Nc2cc(-c3ccn[nH]c3=O)ccc2F)[C@H](c2ccc(F)cc2)CC1=O`, the IC50 (P2X purinoceptor 7 [3]) is reported as 27 nM, the Activity (Salmonella typhimurium) is reported as “Non-toxic” and the IC50 (P2X purinoceptor 7 [2]) is reported as 26 nM.

In the case of `Cc1ccc(-c2ccnn(C)c2=O)cc1NC(=O)C1=CN(C)C(=O)C[C@H]1c1ccc(F)cc1`, the IC50 (P2X purinoceptor 7 [3]) is reported as 6 nM and the Activity (Salmonella typhimurium) is reported as “Toxic”.

For `Cc1ccc(-c2ccn[nH]c2=O)cc1NC(=O)C1=CN(C)C(=O)C[C@H]1c1ccc(F)cc1`, the IC50 (P2X purinoceptor 7 [3]) was 20 nM and the Activity (Salmonella typhimurium) was “Toxic”.

Work on `COc1cc(Br)c(NC(=O)N2C=CC(=O)CC2c2ccccc2)cc1OC` (racemic) yielded a microsomal CLint at 1 µM [4] of 78 µL/min/mg, a microsomal CLint at 1 µM [5] of 22 µL/min/mg and an IC50 (P2X purinoceptor 7 [2]) of 39 nM.

`COc1cc(C)c(NC(=O)N2C=CC(=O)C[C@H]2c2ccc(F)cc2)cc1OC` gave a microsomal CLint at 1 µM [4] of 25 µL/min/mg, a microsomal CLint at 1 µM [5] of 8.2 µL/min/mg and an IC50 (P2X purinoceptor 7 [2]) of 12 nM.

For `O=C1C=CN(C(=O)Nc2ccc3ncccc3c2Br)[C@H](c2ccc(F)cc2)C1`, the Stability (Liver microsome [6]) was “Stable” and the Stability (Liver microsome [7]) was “Stable”.

With `COc1cc(NC(=O)N2C=CC(=O)C[C@H]2c2ccc(F)cc2)c(Br)c(SC[C@H](NC(=O)CC[C@H](N)C(=O)O)C(=O)NCC(=O)O)c1O` the Retention_time (Liver microsome [8]) was 10.74 min and the Retention_time (Liver microsome [9]) was 10.74 min.

Compound `COc1cc(I)c(CC(=O)N2C=CC(=O)CC2c2ccccc2)cc1OC` (racemic) has a microsomal CLint at 1 µM [4] of 548 µL/min/mg, a microsomal CLint at 1 µM [5] of 168 µL/min/mg and an IC50 (P2X purinoceptor 7 [2]) of 104 nM.

For `O=C1C=CN(C(=O)Nc2cc(OCCO)c(Cl)cc2Br)[C@H](c2ccc(F)cc2)C1`, the IC50 (P2X purinoceptor 7 [2]) was 40 nM.

`COc1cc(Br)c(NC(=O)N2C=CC(=O)C[C@H]2c2ccc(F)cc2)cc1OC` showed a Retention_time (Liver microsome [8]) of 16.58 min, a Retention_time (Liver microsome [9]) of 16.58 min and an IC50 (P2X purinoceptor 7 [2]) of 9 nM.

With `COC[C@H](O)Cn1c(=O)cnn(-c2ccc(C)c(NC(=O)C3=CN(C)C(=O)C[C@H]3c3ccc(F)cc3)c2)c1=O` the Stability (Liver microsome [10]) was “Stable”, the solubility [11] was 1020 µg/mL (≈ 1910 µM) and the IC50 (Cytochrome P450 3A4) was over 50000 nM. For the same compound, the clearance [12] was 23 mL/min/kg, the Vd [13] was 1.2 L/kg and the IC50 (Cytochrome P450 2C9) was over 50000 nM. The Stability (Liver microsome [14]) was “Stable”, the IC50 (Cytochrome P450 2D6) was over 50000 nM and the IC50 (P2X purinoceptor 7 [3]) was 17 nM. The bioavailability [15] was 20%, the Activity (Salmonella typhimurium) was “Non-toxic” and the half-life [16] was 4 h. For the same compound, the AUC (Rattus norvegicus) was 279 ng·h/mL and the IC50 (P2X purinoceptor 7 [2]) was 30 nM.

For `Cc1ccc(-n2ccccc2=O)cc1NC(=O)C1=CN(C)C(=O)N[C@H]1c1ccc(F)cc1`, the IC50 (P2X purinoceptor 7 [3]) was 21 nM, the Activity (Salmonella typhimurium) was “Non-toxic” and the IC50 (P2X purinoceptor 7 [2]) was 22 nM.

`COc1cc(NC(=O)N2C=CC(=O)C[C@H]2c2ccc(F)cc2)c(Br)cc1F` gave an IC50 (P2X purinoceptor 7 [2]) of 32 nM.

In the case of `Cc1cc(Cl)c(OCCO)cc1N`, the Drug metabolism [17] is reported as “metabolite_detected” and the Activity (Salmonella typhimurium) is reported as “Toxic”.

`COc1cc(NC(=O)N2C=CC(=O)C[C@H]2c2ccccc2)c(Br)cc1Cl` showed an IC50 (P2X purinoceptor 7 [2]) of 33 nM.

For `Cc1cc(F)c(-c2ccnn(C)c2=O)cc1NC(=O)C1=CN(C)C(=O)C[C@H]1c1ccc(F)cc1`, the solubility [11] was 322 µg/mL (≈ 693 µM), the IC50 (Cytochrome P450 3A4) was over 32000 nM and the clearance [12] was 17 mL/min/kg. The Vd [13] was 1 L/kg, the IC50 (Cytochrome P450 2C9) was over 32000 nM and the Stability (Liver microsome [14]) was “Stable”. For the same compound, the IC50 (Cytochrome P450 2D6) was over 32000 nM, the IC50 (P2X purinoceptor 7 [3]) was 13 nM and the bioavailability [15] was 64%. The Activity (Salmonella typhimurium) was “Non-toxic”, the half-life [16] was 1 h and the AUC (Rattus norvegicus) was 1121 ng·h/mL. It also gave an IC50 (P2X purinoceptor 7 [2]) of 8 nM.

In the case of `COc1cc(I)c(CC(=O)N2C=CC(=O)C[C@@H]2c2ccccc2)cc1OC`, the IC50 (P2X purinoceptor 7 [2]) is reported as 3800 nM.

`COc1cc(Br)c(NC(=O)C2=CNC(=O)C[C@H]2c2cccc(F)c2)cc1OC` showed an IC50 (P2X purinoceptor 7 [3]) of 107 nM and an IC50 (P2X purinoceptor 7 [2]) of 9 nM.

With `Cc1ccc(-n2ncccc2=O)cc1NC(=O)C1=CN(C)C(=O)C[C@H]1c1ccc(F)cc1` the IC50 (P2X purinoceptor 7 [3]) was 33 nM and the Activity (Salmonella typhimurium) was “Non-toxic”.

For `Cc1ccc(-c2ccnn(CCO)c2=O)cc1NC(=O)C1=CN(C)C(=O)C[C@H]1c1ccc(F)cc1`, the IC50 (P2X purinoceptor 7 [3]) was 17 nM and the Activity (Salmonella typhimurium) was “Non-toxic”.

For `Cc1cc2cnn(CCO)c2cc1NC(=O)C1=CNC(=O)C[C@H]1c1ccc(F)cc1`, the IC50 (P2X purinoceptor 7 [3]) was 47 nM and the IC50 (P2X purinoceptor 7 [2]) was 23 nM.

Compound `COc1cc(NC(=O)N2C=CC(=O)C[C@H]2c2ccc(F)cc2)c(Br)cc1Cl` has an IC50 (P2X purinoceptor 7 [2]) of 37 nM.

For `COc1cc(C)c(C)c(NC(=O)C2=CNC(=O)C[C@H]2c2ccc(F)cc2)c1`, the IC50 (P2X purinoceptor 7 [2]) was 9 nM.

For `COc1cc(Br)c(CC(=O)N2C=CC(=O)CC2c2ccccc2)cc1OC` (racemic), the microsomal CLint at 1 µM [4] was 490 µL/min/mg, the microsomal CLint at 1 µM [5] was 153 µL/min/mg and the IC50 (P2X purinoceptor 7 [2]) was 92 nM.
